Xi reactivation: activators of X-chromosome reactivation in mouse fibroblasts; 0.055% of 360,000 active; activation, % at 7.58 µM; XiGFP mouse fibroblasts, % GFP-positive cells imaging, 3 d; cells co-treated with 5-aza-dC sensitizer; scaled so ellipticine positive control = 100%;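 active means mean normalized replicate activation at least 10% and every replicate at or above 10%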
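Material: XiGFP fibroblasts, SV40-immortalized; Buffer or medium: DMEM containing 5-aza-dC; Compound dosing: single point; Times: 3 days compound exposure.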
E-sel inducer: induces E-selectin expression in human endothelial cells. HUVEC E-selectin immunofluorescence imaging; normalized: neutral wells 0, TNF-alpha wells 100. activation, % at 7.58 µM. 0.37% of 260,000 active;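 active means mean E-selectin-positive cell signal at least 10% of the positive control, reached in at least 60% of replicates, without over 20% cell loss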
Target sequence (P16581 whole entry, looked up): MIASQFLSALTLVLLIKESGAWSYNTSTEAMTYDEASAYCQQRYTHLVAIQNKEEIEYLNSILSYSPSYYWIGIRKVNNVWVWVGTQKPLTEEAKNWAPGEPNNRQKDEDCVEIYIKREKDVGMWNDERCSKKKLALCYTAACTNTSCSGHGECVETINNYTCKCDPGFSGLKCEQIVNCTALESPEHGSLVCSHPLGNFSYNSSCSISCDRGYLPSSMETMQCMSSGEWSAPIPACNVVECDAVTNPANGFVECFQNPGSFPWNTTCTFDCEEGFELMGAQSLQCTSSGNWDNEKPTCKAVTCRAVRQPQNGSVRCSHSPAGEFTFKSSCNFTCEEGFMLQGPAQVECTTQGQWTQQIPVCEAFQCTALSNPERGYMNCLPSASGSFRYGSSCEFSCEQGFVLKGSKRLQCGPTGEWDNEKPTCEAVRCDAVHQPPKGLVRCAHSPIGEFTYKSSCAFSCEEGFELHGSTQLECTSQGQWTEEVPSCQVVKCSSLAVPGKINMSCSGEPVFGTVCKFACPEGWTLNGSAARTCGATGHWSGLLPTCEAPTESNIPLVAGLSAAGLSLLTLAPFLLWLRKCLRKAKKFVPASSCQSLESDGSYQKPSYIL
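material = human umbilical vein endothelial cells (HUVEC), E-selectin induction | quantity = 3,000 cells/well | medium = EGM-2 growth medium on 0.1% gelatin-coated wells | technique = immunofluorescence imaging | read-out basis = % PE-positive cells | control set = TNF-alpha positive control, DMSO neutral control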
DENV2 CPE rescue: DENV2-induced cell death inhibition; AID 651640; DENV2-infected cells, cytopathic effect rescue, plate reader; CPE inhibition, % at 9.99 µM; 1.7% of 350,000 active; in the data active means CPE inhibition above about 20%, passing the limit was not always enough; tested in BHK-21 cells
S100A4 inh HTS: S100A4-myosin IIA interaction inhibition. S100A4/TAMRA-MyoIIA peptide fluorescence polarization. 0.14% of 360,000 active. P26447. AID 652163. inhibition, % at 10.7 µM;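 active means mean inhibition of at least 70% across replicates, with every replicate also reaching that level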
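Material: S100A4 monomer protein | Medium: HEPES pH 7.2 with CaCl2, KCl, NaCl, DTT, Triton | Reagent: Labelled myosin peptide probe, 5 nM | Doses: One dose per compound | Times: 5 min incubation before reading | Benchmarks: Neutral control DMSO, positive control TFP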
Large screens that a line does not name were inactive; ! = not confirmed by another sample. In the library only some 2% were active in any assay of this set; here they are far more common.

COCC(=O)Nc1ccc2c(c1)OC[C@H](C)N(C(=O)c1ccncc1)C[C@H](C)[C@H](OC)CN(C)C2=O	none
Cc1ccc([C@@H]2[C@@H]3C(=O)N(C)C(=O)[C@@H]3[C@]3(C)C(=O)N(Cc4ccc(-c5ccccc5)cc4)CC(=O)N23)o1	DENV2 CPE rescue 92
COc1ccc2c3c(n(C)c2c1)[C@H](CO)N(C(=O)C1CCC1)CC31CCN(C)CC1	none
CCc1ccc(C(O)(C(C)C)C(CN2CCOCC2)c2ccccc2)cc1 (stereo not drawn)	none
Nc1ccn([C@@H]2O[C@H](CO)[C@@H](O)[C@H]2O)c(=O)n1	none
COc1ccc(CNC(=O)C[C@H]2C=C[C@H](NC(=O)c3ccc4c(c3)OCO4)[C@H](CO)O2)cc1	DENV2 CPE rescue 60.8
CCCC#Cc1ccc2c(c1)O[C@H](CN(C)Cc1cccnc1)[C@@H](C)CN([C@@H](C)CO)S2(=O)=O	DENV2 CPE rescue 25.5
C[C@@H]1CCCCO[C@@H](CN(C)Cc2ccccc2)[C@@H](C)CN([C@@H](C)CO)C(=O)c2cc(NC(=O)C3CCCCC3)ccc2O1	DENV2 CPE rescue 27
Cc1cccc(NC(=O)COC(=O)c2cc3ccccc3oc2=O)c1	none
CC(C)CCNC(=O)C1CC(c2ccccc2C(F)(F)F)=NO1 (stereo not drawn)	DENV2 CPE rescue 35.3
Nc1ccn([C@H]2CS[C@@H](CO)O2)c(=O)n1	DENV2 CPE rescue 27 (no result: Xi reactivation, E-sel inducer)
CC(C)(C)C(=O)NCCc1nc2ccccc2n1CC(=O)c1ccccc1	none
C[C@H]1CN([C@@H](C)CO)S(=O)(=O)c2ccc(Br)cc2O[C@H]1CN(C)S(=O)(=O)c1ccccc1F	none
CN1CCCCN2[C@H](CO)[C@H](c3ccc(C4=CCCC4)cc3)[C@H]2C1	DENV2 CPE rescue 29
C[C@@H](CN1C2=NC[C@H](Cc3ccc(O)cc3)N2C[C@H]1Cc1ccc(O)cc1)NC(=O)CCC1CCCCC1	none
CCC(=O)N(C)C[C@H]1Oc2cc(-c3ccccc3F)ccc2S(=O)(=O)N([C@H](C)CO)C[C@H]1C	DENV2 CPE rescue 25!
COc1ccccc1C#Cc1ccc2c(c1)O[C@@H](CN(C)Cc1cncnc1)[C@@H](C)CN([C@@H](C)CO)S2(=O)=O	DENV2 CPE rescue inconclusive
CCCCCCN1CCN(C2CN(Cc3ccc(F)cc3)S(=O)(=O)C2)CC1 (stereo not drawn)	DENV2 CPE rescue 31 (no result: Xi reactivation)
COc1ccc2c3c([nH]c2c1)[C@@H](CO)N(Cc1ccc(F)cc1)CC31CCN(C(=O)NC(C)C)CC1	none
C[C@H]1CN([C@@H](C)CO)C(=O)Cc2cc(NS(=O)(=O)c3ccccc3)ccc2O[C@H]1CN(C)C(=O)Nc1ccc(C(F)(F)F)cc1	none
CN(C1CCCCC1)S(=O)(=O)c1cn(C)c(=O)n(C)c1=O	E-sel inducer 29
COCC(=O)N(C)C[C@@H]1Oc2cc(-c3ccc(F)cc3)ccc2S(=O)(=O)N([C@H](C)CO)C[C@H]1C	E-sel inducer 57.8!
CC(=O)OC1CCC2(C)C(CCC3C2CC(=NO)C2(C)C(C(C)OC(C)=O)CCC32)C1 (stereo not drawn)	none
Cn1c2ccccc2c2nnc(SCC(=O)Nc3ccccc3F)nc21	none (no result: E-sel inducer)
COCC(=O)Nc1ccc2c(c1)C(=O)N(C)C[C@@H](OC)[C@H](C)CN(C(C)=O)[C@@H](C)CO2	DENV2 CPE rescue 32.2
Cn1cnc(S(=O)(=O)N[C@@H]2C=C[C@@H](CC(=O)N3CCN(c4ccccc4)CC3)O[C@H]2CO)c1	none
CN1[C@@H]2c3ccc(/C=C/c4ccccc4)c(=O)n3C[C@@H]2[C@@H](CO)[C@@H]1C(=O)NCCN1CCCC1	none (no result: S100A4 inh HTS)
Cc1noc(C)c1NC(=O)N(C)C[C@@H]1Oc2c(cccc2N(C)C)C(=O)N([C@H](C)CO)C[C@@H]1C	DENV2 CPE rescue 23.8
CN(CC(=O)Nc1cccc(F)c1)CC(=O)N1CCc2ccccc21	E-sel inducer 182.0
COc1ccc(OC)c(CCNC(=O)c2ccc3c(=O)[nH]c4c(C(=O)NC(C)C)sc(=S)n4c3c2)c1	none
O=C(c1ccc(F)cc1)N1CC(=O)N2[C@@H](CO)[C@H](c3ccc(C#Cc4ccc(F)cc4)cc3)[C@@H]2C1	none
CC(C)NC(=O)N1[C@@H]2CN(C(=O)Nc3ccc(Cl)cc3)c3ccccc3[C@@H]2[C@@H]1CO	none (no result: DENV2 CPE rescue, S100A4 inh HTS)
COCCNC(=O)C1CCC(CNS(=O)(=O)c2ccccc2)CC1 (stereo not drawn)	none
COc1ccc(/C=C/C(=O)Nc2ccc(-c3nnc4n3CCCCC4)cc2)c(OC)c1	none
